ChEMBL document CHEMBL4513216, “Probing the Open Global Health Chemical Diversity Library for Multistage-Active Starting Points for Next-Generation Antimalarials” (ACS Infect Dis, 2020)

Assay: Toxicity liver stage against HepG2, at 10uM
Type: cell-based
Set-up: test concentration 10 uM, cell line HepG2-A16-CD81EGFP
Conditions: human, HepG2-A16-CD81EGFP cells; read-out: INHIBITION
Method in brief: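 Uninfected HepG2-A16-CD81EGFP cells, 3 × 10^3 per well, 1536-well, plated on prespotted compound at 10 μM final, parasite-free screening media added to match infected plates; puromycin 10 μM positive, DMSO 0.5% negative; run in parallel with 48 h PbLuc assay at 37 °C, 5% CO2; viability by CellTiter-Glo luminescence, normalized to controls.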

Row | SMILES | cytotoxicity at 10 µM
1 | COCC(=O)NC[C@H]1OC[C@@H](NC2CCC(F)(F)CC2)[C@@H]1O | -3.32%
2 | Cn1cc(CNC[C@H]2Cn3ccnc3CO2)c2ccccc21 | -1.91%
3 | Cc1nc(N2CCCC2)nc(C)c1NS(C)(=O)=O | 1.61%
4 | O=C(Cn1nc(Br)nc1Br)N1CCCCC1 | -4.38%
5 | CN(C)C(CNS(=O)(=O)c1ccc(F)cc1F)c1cccn1C (centres undefined) | -13.9%
6 | COCC1c2c(cnn2C)CCN1Cc1ccoc1 (centres undefined) | -10.8%
7 | O=C(Cn1nc(C(F)(F)F)c(Br)c1C1CC1)N1CCOCC1 | -0.614%
8 | O=C(O)CCC(=O)Nc1nn(Cc2ccccc2Cl)cc1Cl | 7%
9 | Cc1nn(C)c2cn(C(C)C(=O)NCc3ccc(F)cc3)nc12 (centres undefined) | 9.46%
10 | O=C(Cn1ccc(C(=O)O)n1)Nc1c(Cl)cccc1Cl | 7.07%
11 | COc1ccc(-c2cc(C3(O)CCN(C)CC3)on2)cc1 | 3.89%
12 | COCCNC(=O)c1nnn(Cc2ccccc2)c1OC | 11.6%
13 | Cc1nn(C)cc1NC(=O)CN1CCN(C2CCCC2)C(=O)C1 | 6.89%
14 | CN1CCOC(C)(C(=O)Nc2nccs2)C1 (centres undefined) | 4.92%
15 | Cc1ccc(-c2nnc(C3CCCN3S(=O)(=O)c3cnn(C)c3C)o2)s1 (centres undefined) | 5.35%
16 | CCCn1nccc1-c1cnc(CC2CCN(C(C)=O)C2)cn1 (centres undefined) | -6.88%
17 | COc1ccc2c(c1)NC(C1CCNCC1)NS2(=O)=O (centres undefined) | -2.86%
18 | Cc1nnsc1C(=O)N1CCCCC1c1cc2nc(C)c(C)c(O)n2n1 (centres undefined) | -5.93%
19 | NC(=O)C1(c2cnccn2)CCCN1Cc1ccccn1 (centres undefined) | -6.36%
20 | COc1ccc(C)cc1CC(=O)N1CC[C@@]2(CCCO2)[C@@H](O)C1 | -1.47%
21 | Cc1cccc(Nc2cc(C)nc(C3CCCCN3CC(N)=O)n2)n1 (centres undefined) | -4.03%
22 | COCC(=O)N1CCCC1c1cc(N2CCN(C(C)=O)CC2)cc(C)n1 (centres undefined) | -9.41%
23 | COc1cccc(C(=O)N2CCCC2c2ncc3c(n2)CCN(C)C3)c1 (centres undefined) | -9.41%

Row | SMILES | cytotoxicity at 10 µM
24 | CC(=O)NC[C@]1(O)CCN(C(=O)c2ccc(F)c(Cl)c2)C[C@H]1O | 1.47%
25 | CN(C)C(=O)CN1CCCCC1c1nc(N)ncc1-c1ccccc1 (centres undefined) | 4.19%
26 | CCn1cc(CN2CC3CCCN3C[C@H]2C)c(C)n1 (some centres undefined) | 0.951%
27 | O=C(CC(SC1CCCCC1)C(=O)O)c1ccc(Br)cc1 (centres undefined) | 3.43%
28 | O=S(=O)(c1cc(F)ccc1F)N1CCCC1c1ccncc1 (centres undefined) | 14.3%
29 | Cc1cc(C(=O)N(C)C2CCS(=O)(=O)C2)c2ccc(F)cc2n1 (centres undefined) | -9.59%
30 | COc1ccc(CN(C)Cn2cc(C)n(-c3cc(C)on3)c2=O)cc1 | 3.36%
31 | O=S(=O)(c1cncc(F)c1)N1CCC2(CCCCC2)C1 | -4.61%
32 | CN(Cc1nnc2ccccn12)C(=O)NC1CCCCC1 | -5.97%
33 | CC(C)(C)c1n[nH]c(C2CN(CC3CCC3)CCO2)n1 (centres undefined) | 9.15%
34 | COc1ccccc1CC1CCCN(C(=O)c2n[nH]c3c2CCC3)C1 (centres undefined) | 13.3%
35 | Cc1ccc(C)c(Oc2ccc(CNC(=O)C3CCC(=O)N3)cn2)c1 (centres undefined) | 5.98%
36 | O=C(NCC1CCCN1CCc1ccccc1)NCC1(O)CCC1 (centres undefined) | -3.06%
37 | CNC(=O)c1c(C)cccc1NCC(=O)Nc1cc(C)nn1C | -0.503%
38 | O=C(Cc1ccc(F)cc1)NCCNS(=O)(=O)c1ccc(F)c(F)c1 | -6.7%
39 | Cc1nc(-c2cnn(C)c2)sc1C(=O)NCc1ccc(C)n1C | 9.25%
40 | CC1CN(C(=O)NCc2cccc(C#N)c2)CCN1CC(F)(F)F (centres undefined) | -6.68%
41 | CC(C)CCC(=O)NCC(=O)N1CCCCCC1c1ccco1 (centres undefined) | 7.47%
42 | CN(C)c1nccc(NC(=O)c2ccncc2)n1 | -4.33%
43 | CC(CC(=O)N1CCCN(Cc2nccn2C)CC1)n1cccc1 (centres undefined) | -12.5%
44 | N#Cc1cccnc1N1CCC(OCc2ccccc2)CC1 | -7.43%
45 | CNC(=O)CN1CCOC(c2ccccc2C(F)(F)F)C1 (centres undefined) | 0.71%
46 | CS(=O)(=O)N1CCc2c(cccc2NC(=O)Nc2ccccn2)C1 | -6%

Row | SMILES | cytotoxicity at 10 µM
47 | CCc1nccn1C1CCCN(C(=O)c2cc[nH]n2)C1 (centres undefined) | 4.54%
48 | CC(C)CC(CCO)CNC(=O)N1CCCC1(C)C (centres undefined) | -12.7%
49 | CCN(Cc1ccoc1)C(=O)NC1CCN(CC2CC2)C1 (centres undefined) | -0.525%
50 | CNC(=O)c1cccc(CNC(C)c2cc(Cl)ccc2OC)c1 (centres undefined) | 10.3%
51 | CC(C)N(C)C(=O)c1ccc(Cl)c(NC(=O)C2CCC2)c1 | -2.74%
52 | CCCNC(=O)C(C)Nc1ccc(COCC)cc1 (centres undefined) | 2.37%
53 | Cc1ncc(CN(C)C(=O)c2ccc3c(c2O)OC(C)(C)C3)s1 | 6.93%
54 | COCCNC(=O)C(C)S(=O)(=O)c1ccc(OC)cc1 (centres undefined) | 4.4%
55 | CCN(Cc1ccc(Cl)c(Cl)c1)C(=O)CCn1cncn1 | 9.87%
56 | CC(=O)N1CCN(CC=C(C)C)CC1 | 3.95%
57 | CCCN(C)S(=O)(=O)NC(=O)c1ccc(CC)o1 | 20.5%
58 | CN(CCc1ccc2c(c1)CCO2)C1CCS(=O)(=O)CC1 | -7.94%
59 | CC(NCCCC#N)c1ccc(S(C)(=O)=O)c(F)c1 (centres undefined) | 6.96%
60 | O=C(c1cccnc1-n1cccn1)N1CCN(CC2CC2)CC1 | -4.71%
61 | CC(C)NC(=O)NCCCc1cc(N)n(-c2ccccc2)n1 | -6.78%
62 | COc1ccc(CS(=O)(=O)CC(=O)NCC2CC2)cc1F | -0.265%
63 | O=S(=O)(c1ccccc1)N1CCC[C@]2(C[C@H](OCC3CC3)CO2)C1 | -75.9%
64 | COC(=O)c1ccc2c(-c3ccnc(N[C@@H](C)CO)n3)c[nH]c2c1 | -5.94%
65 | CN(c1nccc(-c2cnc3sccn3c2=O)n1)C1CCCCC1 | -8.44%
66 | CC(C)c1nc(CN(C)C(=O)CCc2ccc3c(c2)OCO3)cs1 | -15.8%
67 | Cc1cc(C)n(CCCC(=O)N2CC[C@H]3NCCC[C@]3(CO)C2)n1 | -0.862%
68 | CCN1CCC(CC(=O)N2CCn3cccc3C2c2cccnc2)CC1 (centres undefined) | -8.87%
69 | COCCC(=O)N1C[C@H](C(C)C)[C@@H](N(C)C)C1 | 5.75%

Row | SMILES | cytotoxicity at 10 µM
70 | COc1ccccc1OC1CCN(C(=O)c2cccc(O)c2C)CC1 | 12.5%
71 | CCS(=O)(=O)N1CCC(c2nccn2Cc2ccccn2)CC1 | 6.27%
72 | CN(C)c1ccc(CN2CCN(c3ccc(C#N)cc3)C(=O)C2)cn1 | -28.2%
73 | CCc1c(C)sc2ncnc(N3CC[C@@H](N4CCOCC4)[C@H](O)C3)c12 | -4.24%
74 | COCCN(C)C(C(=O)O)c1ccc(C)c(C)c1 (centres undefined) | -9.47%
75 | Cc1cc(C(F)(F)F)nc(CNc2nc(C)nc3c2cnn3C)n1 | -2.24%
76 | Cc1noc(C)c1CN1CCn2nc(CCC(=O)N3CCCC3)cc2C1 | -4.52%
77 | CNCCNc1nccc(-c2cn(C)nc2C)n1 | 2.35%
78 | Cc1nc(C)n(CCCNc2ncnc3onc(C)c23)n1 | -7.12%
79 | CCOCc1nc2c(c(N3CCN4CCCC4C3)n1)CCNCC2 (centres undefined) | 0.394%
80 | CCc1ccc(CN2CCN(c3ccc(C(N)=O)cn3)CC2)nc1 | 4.95%
81 | Cc1nc(N)nc(C)c1CC(=O)N1CCCCC1c1cccc(F)c1 (centres undefined) | -2.06%
82 | C=C(C)COc1ccccc1CN1CCC(NC(C)=O)CC1 | 11.9%
83 | OC1(CN2CCCC2)COCCN(c2ncnc3[nH]ccc23)C1 (centres undefined) | 10.7%
84 | CCN(Cc1cc(Cl)ccc1OC)Cc1ncnn1CC | 3.9%
85 | O=C(COc1cccnc1)N1CCOC(C(F)(F)F)C1 (centres undefined) | -11.5%
86 | O=C(NCCNc1cc(N2CCCC2)ncn1)c1cnccn1 | -46.3%
87 | CN(CCSc1ccccc1)C(=O)C(c1cccnc1)N1CCOCC1 (centres undefined) | 4.94%
88 | Cc1cc(-c2ccc(C(=O)O)cc2)nc(C2CCCN(C(C)C)C2)n1 (centres undefined) | 5.61%
89 | CC(C)(C)CC(=O)NS(=O)(=O)c1ccc(C#N)cc1C(F)(F)F | -12.3%
90 | Cc1nnc(C(C)N2CCCN(Cc3ccc(F)cc3)CC2)o1 (centres undefined) | -4.92%
91 | Cc1cnn(C2CCCN(C(=O)CCNS(C)(=O)=O)C2)c1 (centres undefined) | -28.6%
92 | Cc1nn(CCO)c(C)c1CNCc1cccnc1N(C)C | -9.89%

Row | SMILES | cytotoxicity at 10 µM
93 | COc1ccc(CNCc2c(C(C)C)nn(C)c2N(C)C)cn1 | -3.92%
94 | O=C(c1ccccc1)N1CCN(CC(O)c2ccc(F)cc2)CC1 (centres undefined) | -8.24%
95 | CCN1CCN(C(=O)c2cnc3c(cnn3C3CCCC3)c2)CC1 | -14.1%
96 | Cn1ccc2c(C(=O)N3CCCC3c3noc(C4CC4)n3)cccc21 (centres undefined) | -7.82%
97 | N#Cc1ccccc1N1CCCN(C(=O)CCc2ccsc2)CC1 | -8.25%
98 | Cc1ncc2c(n1)CN(CCCOc1ccc(C#N)cc1)CC2 | -3.9%
99 | CCc1nc(CN2CCCN(C(=O)CCCOC)CC2)cs1 | -14.4%
100 | Cc1cccc2nc(CN3CCCC3Cn3cccn3)cn12 (centres undefined) | 0.893%
101 | CCc1ncc2c(n1)CN(CC(=O)Nc1cccnc1)CC2 | -1.1%
102 | O=C(CN1CCCC(Cn2cncn2)C1)NCc1ccccc1F (centres undefined) | -4.65%
103 | Cc1cccc(-c2noc(CN3CCCC3Cn3cncn3)n2)c1 (centres undefined) | 0.983%
104 | Cc1cnn(CC2CN(CC(=O)NCc3ccc(C)s3)CCO2)c1 (centres undefined) | 0.742%
105 | CN(Cc1nnc2n1CCC2)C(=O)Cc1ccc2c(c1)CCC2 | -15.5%
106 | O=C(NCC1CCOC1)c1csc(-c2cccc(Cl)c2)n1 (centres undefined) | -7.41%
107 | Cc1cc(CNc2cc(Cl)ccc2Cl)no1 | 18.9%
108 | O=C(c1ccc(NC2CC2)nc1)N1CCCC(n2cccn2)C1 (centres undefined) | -12.2%
109 | CN(C)C(=O)N1CCN(Cc2noc(Cc3ccccc3)n2)CC1 | -8.8%
110 | CCn1cc(NC(=O)C2CCN(Cc3ccccc3C#N)CC2)cn1 | 1.13%
111 | O=C(NCCNc1cnccn1)N1CCCC1 | 3.92%
112 | c1ccc(CN2CCN(Cc3cscn3)CC2)cc1 | -2.69%
113 | C=c1ncsc1=C1NN=C(C2CCCN2C(=O)Cn2cccn2)O1 (centres undefined) | 4%
114 | Cc1nnc(SCC(=O)N2C[C@@H]3CC[C@H]2CN(c2ncccn2)C3)[nH]1 | 2.24%
